Screening data: PubChem, SRMLSC
HUVEC prolif 384 – blocks proliferation of human endothelial cells; HUVEC proliferation, CellTiter-Glo luminescence, 72 h; hits give low values; viability, % at 10 µM (by protocol); actives 1.1% (n = 86,000); AID 648;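 active means viability at or below 30%; inactive means viability above 30%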
H69AR inhibit – growth inhibitors of human H69AR lung tumor cells; H69AR lung tumor viability, ATP luminescence, 72 h; hits give low values; viability, % at 10 µM; actives 6% (n = 85,000); AID 598;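 active means viability at or below 40%; inactive means viability above 40%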;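 further: multidrug resistant small cell line overexpressing MRP-1 efflux transporter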
Lung fibro prol – blocks proliferation of human lung fibroblasts | LL 47 human lung fibroblast viability, ATP luminescence; hits give low values | viability, % at 10 µM | actives 1.1% (n = 85,000) | AID 719;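 active means viability at or below 50% in the single dose screen; inactive means viability above 50%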;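 further: compound exposure lasted 72 h before the ATP readout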
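Test system: LL 47 human lung fibroblasts; Quantity: 1,150 cells/well; Buffer or medium: IMEM plus 15% FBS; Dosing: tenfold compound dosing solution, DMSO at 0.1%; Timing: overnight cell rest, 72 h compound treatment at 37 °C; Detection: ATP-based CellTiter-Glo luminescent readout; Read-out basis: viability percentage against median untreated-cell control; Controls: cell-only wells, no compound.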
bCat KO growth – beta-catenin-lacking colon tumor cell growth suppression; HCT116 beta-catenin knockout viability, CellTiter-Glo, 60 h; hits give low values; AID 818; viability, % at 10 µM; actives 1.5% (n = 140,000);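 active means viability at or under a set limit, the compound median less 4 SD, cut at about 6% in these data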
PTEN del growth – suppresses growth of cells with PTEN deletion; viability, % at 10 µM; HCT116 PTEN-null viability, CellTiter-Glo, 60 h; hits give low values; AID 827; actives 1.2% (n = 140,000);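 active means viability at or below a set limit, 4 SD under the median of all tested compounds, cut at about 3.7% in these data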;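 further: PTEN knockout HCT116 line with beta catenin targeted HCT116 as companion control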
Hits are given with their value; – = inactive; · = no result shown; ! = a repeat was not active. The full list was thinned out, with hits kept by preference.

SMILES	HUVEC prolif 384	H69AR inhibit	Lung fibro prol	bCat KO growth	PTEN del growth
N#CSCC(=O)N1c2ccccc2CCc2ccccc21	·	·	·	3.8	2.5
CCCCCCn1c(=O)c(C(=O)Nc2c(C)n(C)n(-c3ccccc3)c2=O)c(O)c2ccccc21	–	11.9	–	·	·
CCCCCc1nc2ccccc2c(=O)n1-c1ccccc1[N+](=O)[O-]	·	·	·	–	–
CCCCCn1c(=O)c(C(=O)Nc2ccncc2)c(O)c2ccccc21	–	5.1	49.0	·	·
CCCCn1c(NC(=O)c2ccc(Br)o2)c(C(=O)OCC)c2nc3ccccc3nc21	·	·	·	–	–
C=CCn1c(O)c(C=Nc2ccc(N(CC)CC)cc2)c(=O)[nH]c1=O	–	–	–	–	–
Cc1ccc(-n2nc(C)c(C3C(C#N)=C(N)Oc4c3c(=O)oc3ccccc43)c2Cl)cc1 (centres undefined)	·	·	·	–	–
C[C@H]1O[C@@H](O[C@H]2[C@@H](O)C[C@H](O[C@H]3[C@@H](O)C[C@H](O[C@H]4CC[C@@]5(C)[C@H](CC[C@@H]6[C@@H]5CC[C@]5(C)[C@@H](C7=CC(=O)OC7)CC[C@]65O)C4)O[C@@H]3C)O[C@@H]2C)C[C@H](O)[C@@H]1O	·	·	·	4.9	–
CCc1cc2c(s1)NC(=O)CN=C2c1cccs1	–	23.1	–	–	–
CCC(C)N1C(=O)/C(=C/c2ccc3c(c2)CCN3CCCCl)C(=O)NC1=S (centres undefined)	·	·	·	–	–
CN1CCN(c2nc3ccccn3c(=O)c2C=C2C(=O)N(C)C(=O)N(C)C2=O)CC1	·	·	·	–	–
COc1ccc(-n2c(C)nc3cc(C(=O)N4CCC5(CC4)OCCO5)ccc32)cc1	–	28.6	–	–	–
CCCCCc1nc2c(c(=O)c3ccccc3n2C)c(=O)n1C1CCCCCC1	·	·	·	1.5	1.6
CCCCCn1c(=O)c(C(=O)NCc2ccncc2)c(O)c2ccccc21	–	14.4	–	–	–
O=C(NC1(C(F)(F)F)Oc2ccc(Cl)cc2O1)N1CCC2(CC1)OCCO2 (centres undefined)	–	31.6	–	–	–
O=c1[nH]c(=O)n(CCC2=CCCCC2)c(O)c1C=NC1CCN(Cc2ccccc2)CC1	–	32.4	–	–	–
Cc1c(NC(=O)C(C)OC(=O)Cc2ccccc2)c(=O)n(-c2ccccc2)n1C (centres undefined)	·	·	·	–	–
O=C(Nc1cccc(Cl)c1)c1c(O)c2c(n(Cc3ccccc3)c1=O)CCCC2	·	·	·	–	–
Nc1ccccc1C(=O)OCC(=O)N1CCc2ccccc21	–	–	–	–	–
COP(=O)(OC)C1(O)C(=O)Nc2ccc(Br)cc21 (centres undefined)	·	·	·	–	–
Cc1cccc(N2CCc3c2nc2ccccc2c3N)c1	–	34.5!	–	–	–
Cc1ccc(C(=O)n2cc(CCN3CCS(=O)(=O)CC3)c3ccccc32)cc1	·	·	·	–	–
CN[C@H]1C[C@H]2O[C@@](C)([C@H]1OC)n1c3ccccc3c3c4c(c5c6ccccc6n2c5c31)C(=O)NC4	·	·	·	2.1	1.2
Cc1ccc(CN2C(=O)NC(=O)C3(Cc4c(nc5ccccn5c4=O)N4CCCCCC43)C2=O)cc1 (centres undefined)	–	39.3	–	–	–
CCC1(CCc2ccncc2)C(=O)NC(=O)NC1=O	–	–	–	–	–
SMILES	HUVEC prolif 384	H69AR inhibit	Lung fibro prol	bCat KO growth	PTEN del growth
CCCCn1c(=O)c(C(=O)Nc2ccsc2C(=O)OC)c(O)c2ccccc21	·	·	·	3.2	3.1
O=C(NC1(C(F)(F)F)Oc2ccccc2O1)N1CCC2(CC1)OCCO2	–	16.7	–	–	–
CN(C)c1ccc(N=Cc2c(O)n(CCC3=CCCCC3)c(=O)[nH]c2=O)cc1	–	10.1	–	–	–
Cc1c2ccncc2c(C)c2c1[nH]c1ccccc12	·	·	·	1.3	0.9
c1ccc2cc3cc4ccccc4cc3cc2c1	–	–	–	·	·
C[C@@H]1O[C@@H](O[C@H]2C[C@@H](O)[C@]3(CO)[C@H]4[C@H](O)C[C@]5(C)[C@@H](C6=CC(=O)OC6)CC[C@]5(O)[C@@H]4CC[C@]3(O)C2)[C@H](O)[C@H](O)[C@H]1O	·	·	·	5.7	–
O=c1c(C=Nc2cccnc2Cl)c(O)n(CCCCl)c(=O)n1C1CCCCC1	·	·	·	–	–
O=[N+]([O-])c1ccc(C2[C@H]3C(c4ccccc4)=NC4(CCCCC4)N23)cc1 (some centres undefined)	·	·	·	–	–
Cc1ccnc(-n2c(C)nc3ccccc3c2=O)c1	–	–	–	–	–
CCN(CC)c1ccc(N=Cc2c(O)n(CCC3=CCCCC3)c(=O)[nH]c2=O)cc1	–	16.6	–	–	–
NC(=O)Nc1ccc(C(=O)OCC(=O)Nc2ccc(Cl)cc2C(=O)c2ccccc2)cc1	·	·	·	–	–
